Only a selection was taken, and hits are over-represented in it overall.
Diaph inh CS: inhibits diaphorase or chemically oxidizes, flagging diaphorase assay artifacts; diaphorase resazurin-to-resorufin fluorescence, NADH, 16 min; bacterial (C. kluyveri) enzyme, not human; inhibition, % at 20 µM; 190,000 tested, 0.69% active; AID 1217;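 active = primary screen inhibition at 20 µM above a set limit, cut at about 50% in these data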;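 note: plate controls were DMSO with full reaction for no effect and wells lacking NADH for full effect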
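Benchmarks: positive control wells lacking NADH, neutral wells with DMSO only. System: bacterial diaphorase enzyme (C. kluyveri). Input: 0.14 U/mL diaphorase, enzyme working solution. Detection: resorufin fluorescence, excitation 544 nm, emission 590 nm. Times: 16-min room-temperature incubation before reading.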
Diaph act CS: diaphorase activation or chemical reduction counter-screen. Diaphorase/resazurin coupled assay, resorufin fluorescence, 16 min; active compounds read high; 1 = vehicle wells, 0 = NADH-free wells. activation factor at 20 µM. 190,000 tested, 0.005% active. AID 1229;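 active = diaphorase activity raised at least twofold by the compound at 20 µM; inactive = activation factor below 2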
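System – purified diaphorase enzyme from Clostridium kluyveri · Input – enzyme 0.07 U/mL final · Also added – final NADH 0.114 mM, resazurin 0.1 mM · Measured by – fluorescence of resorufin, 544 nm excitation, 590 nm emission · Timing – 16 min enzyme reaction, ambient temperature · Measure – resorufin increase flagging diaphorase activators or reducers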
PfGluPho inh: PfG6PD (Plasmodium falciparum) enzyme inhibition; PfGluPho enzyme, NADPH resazurin-diaphorase fluorescence; inhibition, % at 20 µM; 350,000 tested, 0.78% active;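 active = inhibition reaching at least a set limit at 20 µM in the primary screen, cut at about 59% in these data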;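 note: 0% = DMSO wells with substrate and 100% = DMSO wells lacking glucose-6-phosphate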
G6PDH counter: L. mesenteroides G6PDH inhibition counter-screen. Purified L. mesenteroides G6PDH, diaphorase/resazurin coupled fluorescence, 45 min. inhibition, % at 5 µM. 200,000 tested, 0.12% active
Redox H2O2 prof: compounds producing H2O2 with reducing agent – biochemical, NIH compound library profiling, artefact control for MLSCN library redox annotation, primary screen | DTT-dependent redox cycling H2O2, phenol red/HRP absorbance; 100% = 100 µM peroxide control, 0% = buffer | activation, % at 10 µM | 200,000 tested, 0.03% active;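 active = activation of at least 50% relative to the plate's high and low controls in the primary single-dose screen; inactive = activation below 50%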;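 note: compound incubated with DTT at 0.8 mM final as the reducing agent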
Lmaj promast: Leishmania major promastigote growth inhibition. Leishmania major promastigotes, resazurin fluorescence viability. inhibition, % at 10 µM. 200,000 tested, 9% active;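 note: promastigotes grown with compound for 44 hours at 28 °C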
* marks the source's active call; other numbers are inactive results; x = no result shown. Cut-off read from the data, not from the text of the source, unless noted: active = inhibition above about 50%; inactive = the rest.

SMILES	Diaph inh CS	Diaph act CS	PfGluPho inh	G6PDH counter	Redox H2O2 prof	Lmaj promast
OC(COc1c(F)cc(Br)cc1F)CN1CCN(c2ccc(F)cc2)CC1 (stereo not given)	11.2	0.9	11.1	3.1	0.7	86.6*
O=S(=O)([O-])CCC[n+]1c(/C=C\Nc2ccccc2)oc2ccc(-c3ccccc3)cc21	x	x	x	-4.0	-0.4	-0.5
Cc1cccc(/C=c2\s/c(=C\C(=O)C(C)(C)C)[nH]c2=O)c1	0.2	1	-11.1	5.0	2.5	20.1
Cc1ccc(-c2[nH]ncc2CN2CCN(C(=O)c3cccs3)CC2)cc1C	x	x	-29.3	x	x	x
CSc1ncccc1C(=O)OCC(=O)c1ccc(C)s1	x	x	-0.7	x	x	x
CCN1CCN(c2ccc(NC(=O)CCc3c(C)nc4c(-c5ccc(F)cc5)c(C)nn4c3C)cc2)CC1	1.9	1	9.9	0.2	-0.3	99.4*
COc1ccccc1NC(C)C(=O)N/N=C/c1ccccc1OCc1cccc(Br)c1 (stereo not given)	22.0	0.8	19.5	-0.5	0.3	15.5
Cc1cccc(NC(=O)c2sc3nc4c(c(-c5cccs5)c3c2N)CN(C)CC4)c1	20.5	0.8	58.7	3.1	0.2	55.6*
COc1cc(C(=O)Nc2nc(-c3ccc(C)cc3)cs2)ccc1OCC(=O)N1CCOCC1	10.7	0.9	18.3	-9.1	-0.6	94.8*
CCC1=NN(C(=O)CCc2ccccc2O)C(O)(C(F)(F)F)C1 (stereo not given)	11.6	0.9	-2.0	-8.1	0.2	0.4
COc1ccc(C(C(=O)NC2CCCC2)N(C(=O)c2snc(-c3ccc(F)cc3)c2N)c2ccccc2)cc1 (stereo not given)	-3.0	1	-11.7	11.6	3.3	-3.3
Cc1ccc(C(NC(=O)/C=C\c2ccc3c(c2)OCO3)C(=O)Nc2ccc3c(c2)OCO3)cc1 (stereo not given)	7.1	0.9	-11.2	3.3	0.3	99.8*
COC(=O)c1cc(C(=O)Nc2ccc(S(=O)(=O)NC(C)(C)C)cc2)cc([N+](=O)[O-])c1	0.0	1	12.5	-6.6	-0.1	99.3*
Nc1ncnc(Sc2ncccn2)c1[N+](=O)[O-]	10.1	0.9	-2.6	1.3	0.1	59.3*
O=C(O)CC/C(=N/NC(=O)CNC(=O)c1ccc2c(c1)OCCO2)c1ccccc1	x	x	-11.6	x	x	x
COC(=O)CN1C(=S)N(c2ccc(OC)cc2)C(=O)/C1=C/c1cccs1	22.3	0.8	5.3	6.6	0.8	69.0*
Oc1ccc(Cl)cc1C=Nc1ccc2c3c(cccc13)CC2	60.2*	0.4	39.8	34.1	0.2	84.3*
COc1ccc(C(=O)CNc2ccc3ccccc3c2)cc1	62.9*	0.4	13.4	24.0	-1.0	-1.9
O=C(NCc1cccnc1)c1csc2c1CCCC2	0.1	1	-8.2	8.4	0.2	51.5*
CCOC(=O)N1CCC(n2c(SCC(=O)NCc3ccccc3)nc3ccccc3c2=O)CC1	9.5	0.9	7.9	-0.9	0.3	81.0*
Cc1[nH]n(-c2ccc([N+](=O)[O-])cc2)c(=O)c1C=NCCN1CCN(C(=O)c2ccccc2)CC1	5.7	0.9	1.6	5.5	-0.1	-5.4
COCCNC(=O)COc1ccc(Br)cc1Cl	3.5	1	-0.9	0.9	0.9	0.8
CCN(CC(=O)Nc1ccccc1C(F)(F)F)C(=O)CCSc1ccc(F)cc1	x	x	-10.0	x	x	x
CCOC(=O)N1CCN(CCC(=O)Nc2ccc(OC(F)(F)F)cc2)CC1	7.7	0.9	17.7	11.2	1.6	91.6*
Cc1ccc(CSC2=NCCN2S(=O)(=O)c2ccccc2)cc1	19.5	0.8	21.5	7.2	0.1	99.5*
SMILES	Diaph inh CS	Diaph act CS	PfGluPho inh	G6PDH counter	Redox H2O2 prof	Lmaj promast
O=C(NCCC1=CCCCC1)C(=O)NCC(c1ccco1)N1CCN(c2ccc(F)cc2)CC1 (stereo not given)	9.9	0.9	-1.2	-19.8	0.1	80.3*
CCOC(=O)N1CCN(CC(O)COc2ccccc2C(C)C)CC1 (stereo not given)	-5.3	1.1	-0.5	4.9	-0.3	70.1*
O=C(CN1C(=O)COc2ccccc21)NCCN1CCC(Cc2ccccc2)CC1	4.0	1	-9.5	-0.6	0.1	67.0*
CC1CCN(CCCOc2ccc(Cl)cc2Br)CC1	16.6	0.8	-7.8	-2.7	0.1	86.5*
C/C=C/c1ccc(OCCCNCC(C)O)c(OC)c1 (stereo not given)	12.9	0.9	-6.8	-1.9	-0.4	-1.0
O=C(CCCCN1CCCCC1)c1ccc2c(c1)Cc1ccccc1-2	-19.7	1.2	6.9	-10.7	7.7	99.8*
CC1(C)CC(=O)C2=C(C1)OC(N)=C(C#N)C2c1cn(-c2ccccc2)nc1-c1ccc(F)cc1 (stereo not given)	25.7	0.7	8.5	-8.5	0.3	66.5*
CC(C)C(=O)c1cc2c(cc1NC(=O)c1ccccc1)OCCO2	15.6	0.8	-1.9	-0.6	1.8	57.1*
O=C(NC1CCCCNC1=O)c1ccco1 (stereo not given)	x	x	13.6	x	x	x
CCN(CC)CCCN1C(=O)C(O)=C(C(=O)c2cc3ccccc3o2)C1c1ccccn1 (stereo not given)	13.4	0.9	8.6	5.2	2.8	-13.0
CNc1c(NS(=O)(=O)c2cc(Cl)ccc2OC)c(=O)oc2ccccc12	x	x	1.0	x	x	x
COc1ccc(NC(=S)N2CCC(N(C)CCN3CCOCC3)CC2)cc1Cl	0.0	1	28.4	-2.2	0.0	76.0*
CN1CCN(C(=S)c2ccc(Cl)cc2)CC1	7.3	0.9	-2.0	17.8	0.2	89.6*
Cc1cccc(C(=O)Nc2ccc(C(=O)/C=C/c3cccnc3)cc2)c1	-8.7	1.1	38.4	3.3	0.2	100.5*
O=C(NC(=S)NC1CCN(Cc2ccccc2)CC1)c1ccc(F)cc1	x	x	-1.3	x	x	x
CCn1c(=O)n(CC)c2cc(N)ccc21	74.8*	0.3	18.1	9.6	-0.7	-4.1
CCOC(=O)c1c(-c2ccccc2)oc2ccc(O)cc12	x	x	3.9	x	x	x
O=C(C1CCC(Cn2c(=O)[nH]c3ccccc3c2=O)CC1)N1CCN(c2ccccc2)CC1 (stereo not given)	16.7	0.8	7.6	4.9	0.6	38.5
CCSc1nnc(NC(=O)C2CCCCC2C(=O)O)s1 (stereo not given)	-7.8	1.1	-0.4	0.0	0.1	-3.1
CN(C(=O)c1ccnn1C)C1CCCN(Cc2ccccc2F)C1 (stereo not given)	x	x	2.3	x	x	x
CCc1ccc(C(=O)CSc2nc3ccccc3c(=O)[nH]2)cc1	11.5	0.9	-13.7	-0.1	-0.8	98.1*
CC1CC(C)CN(CC(O)COCCOc2ccc(Br)cc2)C1 (stereo not given)	6.9	0.9	-8.9	-2.0	-0.8	91.8*
COc1ccc(NC(=S)N(CCCN2CCN(C)CC2)Cc2cccs2)cc1	12.0	0.9	-7.0	4.1	-0.2	4.1
Cc1cc(Br)ccc1OCCCCNC(C)(C)C	10.9	0.9	7.3	1.8	1.5	99.6*
CCCN1CCc2nc(SCC(=O)Nc3ccc(C)c(Cl)c3)[nH]c(=O)c2C1	x	x	-14.9	x	x	x
CC(=O)Nc1ccc(NC(=O)c2ccc(S(=O)(=O)N(C)c3ccccc3)cc2)cc1	x	x	9.6	x	x	x
COc1nnc(-c2ccc(N3CCOCC3)c(NC(=O)C3CCCCC3)c2)c2ccccc12	16.9	0.8	-0.4	-3.7	-8.0	29.1

Bioassay records from PubChem BioAssay.
